Measurements from ChEMBL document CHEMBL1949631, “Novel 3-phenylpiperidine-4-carboxamides as highly potent and orally long-acting neurokinin-1 receptor antagonists with reduced CYP3A induction” (Bioorg Med Chem, 2012).

Legend:
Substance-P receptor = Substance-P receptor (Homo sapiens, UniProt P25103); experiment: Displacement of [125I]BH-SP from tachykinin NK1 receptor in human IM9 cells after 30 mins by scintillation counting; assay type: cell-based, IM-9
Summary of the method: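 Receptor membranes from human IM-9 lymphoblasts (grown 3 days, homogenised, spun 40,000 g) in 50 mM Tris-HCl pH 7.4 with 0.02% BSA, protease inhibitors and 3 mM MnCl2. Incubated with [125I]BH-SP (final 130 pM) for 30 min at room temperature in 0.2 mL. Nonspecific binding defined with 2×10^-6 M SP. Read by rapid GF/C filtration (PEI-soaked filters), three washes, scintillation counting.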

Cavia porcellus [1] = experiment: Inhibition of GR73632-induced increase in locomotor activity in po dosed Hartley guinea pig after 24 hrs; assay type: functional; conditions: read-out: ID50 (the source's name)
Summary of the method: (§1)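 Male Hartley guinea pigs, 6–8 per group, dosed orally with compound suspended in 0.5% methylcellulose (2 mL/kg), or vehicle, 0.75 h (1 h line) or 23.75 h (24 h line) before intracerebroventricular […] infusion. %inh. comes from locomotor counts corrected for the sham-infused group against the vehicle control. ID50 and 95% CI come from linear regression of the dose–response.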

Cavia porcellus [2] = experiment: Inhibition of GR73632-induced increase in locomotor activity in Hartley guinea pig at 0.1 mg/kg, iv after 5 mins relative to control; assay type: functional
Summary of the method: (§2)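 Male Hartley guinea pigs, 6–8 per group. Compound or vehicle in DMA-PEG400 (1:1, v/v), 0.5 mL/kg, given intravenously just before intracerebroventricular infusion of the NK1 agonist […]. %inh. is taken from activity counts relative to vehicle-treated and sham-infused groups. Values are averages of 5–10 independent experiments.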

Cavia porcellus [3] = experiment: Inhibition of GR73632-induced increase in locomotor activity in po dosed Hartley guinea pig after 1 hr; assay type: functional; conditions: read-out: ID50 (the source's name); summary of the method: as §1
[4] = (§3) Metabolic stability in human liver microsomes assessed as parent compound remaining at 1 uM after 15 to 30 mins by HPLC analysis; assay type: ADME, Microsome; conditions: liver microsomes, read-out: Stability
Summary of the method: (§4)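 Compound at 1 μM incubated with human liver microsomes for 15 and 30 min under standard conditions. Remaining parent compound quantified by HPLC and expressed as μL/mg/min.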

[5] = Oral bioavailability in rat at 1 mg/kg; assay type: ADME, organism-based; conditions: in vivo
Summary of the method: (§5)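 Single oral dose of 1 mg/kg. Blood concentration–time curve used to derive AUC, mean residence time and bioavailability.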

[6] = Mean residence time in dog at 1 mg/kg, po; assay type: ADME, organism-based, Canis lupus familiaris; design: dose 1 mg/kg, route oral; conditions: in vivo; summary of the method: as §5
[7] = Mean residence time in guinea pig at 1 mg/kg, po; assay type: ADME, organism-based, Cavia porcellus; design: dose 1 mg/kg, route oral; conditions: in vivo; summary of the method: as §5
[8] = Metabolic stability in rat microsomes; assay type: ADME, Microsome
[9] = Metabolic stability in dog microsomes; assay type: ADME, Canis lupus familiaris, Microsome
[10] = Metabolic stability in monkey microsomes; assay type: ADME, Macaca mulatta, Microsome; conditions: rhesus monkey
[11] = AUC (0 to 24 hrs) in rat at 1 mg/kg, po; assay type: ADME, organism-based; design: time < 24 hr, dose 1 mg/kg, route oral; conditions: plasma; summary of the method: as §5
[12] = Mean residence time in rat at 1 mg/kg, po; assay type: ADME, organism-based; design: dose 1 mg/kg, route oral; conditions: in vivo; summary of the method: as §5
[13] = AUC (0 to 24 hrs) in monkey at 1 mg/kg, po; assay type: ADME, organism-based, Macaca mulatta; design: time < 24 hr, dose 1 mg/kg, route oral; conditions: rhesus monkey, plasma; summary of the method: as §5
[14] = AUC (0 to 24 hrs) in dog at 1 mg/kg, po; assay type: ADME, organism-based, Canis lupus familiaris; design: time < 24 hr, dose 1 mg/kg, route oral; conditions: plasma; summary of the method: as §5
[15] = Metabolic stability in guinea pig microsomes; assay type: ADME, Cavia porcellus, Microsome
[16] = molecular target: T1, Nuclear receptor subfamily 1 group I member 2 (Homo sapiens, UniProt O75469); experiment: Induction of human PXR-mediated CYP3A activity at 10 uM
T1 sequence (O75469 whole entry): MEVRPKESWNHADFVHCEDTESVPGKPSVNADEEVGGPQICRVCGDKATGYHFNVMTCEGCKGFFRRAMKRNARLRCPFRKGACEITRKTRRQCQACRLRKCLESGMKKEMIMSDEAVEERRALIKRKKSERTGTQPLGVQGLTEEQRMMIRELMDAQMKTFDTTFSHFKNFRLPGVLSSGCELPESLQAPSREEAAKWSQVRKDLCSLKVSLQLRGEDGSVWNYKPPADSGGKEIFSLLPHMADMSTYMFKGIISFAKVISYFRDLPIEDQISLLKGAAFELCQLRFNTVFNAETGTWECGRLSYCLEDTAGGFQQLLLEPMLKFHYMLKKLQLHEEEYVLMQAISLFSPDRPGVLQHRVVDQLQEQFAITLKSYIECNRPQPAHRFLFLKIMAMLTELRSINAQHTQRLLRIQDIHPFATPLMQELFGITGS

[17] = Oral bioavailability in monkey at 1 mg/kg; assay type: ADME, organism-based, Macaca mulatta; conditions: rhesus monkey, in vivo; summary of the method: as §5
[18] = AUC (0 to 24 hrs) in guinea pig at 1 mg/kg, po; assay type: ADME, organism-based, Cavia porcellus; design: time < 24 hr, dose 1 mg/kg, route oral; conditions: plasma; summary of the method: as §5
[19] = Mean residence time in monkey at 1 mg/kg, po; assay type: ADME, organism-based, Macaca mulatta; design: dose 1 mg/kg, route oral; conditions: rhesus monkey, in vivo; summary of the method: as §5
[20] = Oral bioavailability in guinea pig at 1 mg/kg; assay type: ADME, organism-based, Cavia porcellus; conditions: in vivo; summary of the method: as §5
[21] = Oral bioavailability in dog at 1 mg/kg; assay type: ADME, organism-based, Canis lupus familiaris; conditions: in vivo; summary of the method: as §5
Cavia porcellus [22] = experiment: Inhibition of GR73632-induced increase in locomotor activity in Hartley guinea pig at 0.3 mg/kg, iv after 5 mins relative to control; assay type: functional; summary of the method: as §2
Liver microsomes = experiment: as §3; assay type: ADME, Microsome; conditions: microsomes, 1 µM; summary of the method: as §4

Substance-P receptor, sequence (P25103 whole entry): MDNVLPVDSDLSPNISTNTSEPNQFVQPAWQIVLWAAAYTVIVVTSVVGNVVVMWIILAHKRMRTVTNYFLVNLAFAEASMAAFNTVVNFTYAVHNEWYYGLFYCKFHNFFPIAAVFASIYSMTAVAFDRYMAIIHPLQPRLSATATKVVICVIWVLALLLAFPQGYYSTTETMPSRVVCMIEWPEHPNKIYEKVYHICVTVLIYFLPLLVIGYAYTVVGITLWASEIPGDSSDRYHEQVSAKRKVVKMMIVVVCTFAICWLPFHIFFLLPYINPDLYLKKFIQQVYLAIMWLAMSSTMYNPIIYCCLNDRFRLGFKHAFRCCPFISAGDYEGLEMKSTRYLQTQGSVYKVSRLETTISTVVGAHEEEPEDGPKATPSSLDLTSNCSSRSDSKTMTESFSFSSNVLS

| Structure (SMILES) | IC50 (Substance-P receptor) [nM] | microsomal CLint at 1 µM [4] [µL/min/mg] | inhibition in vivo at 0.3 mg/kg (Cavia porcellus [22]) [%] | also measured |
| --- | --- | --- | --- | --- |
| CC(=O)N1CCC(C(=O)N2CCC(C(=O)N(C)Cc3cc(C(F)(F)F)cc(C(F)(F)F)c3)=C(c3ccccc3)C2)CC1 | 0.17 | – | – | – |
| Cc1cc(F)ccc1[C@H]1CN(C(=O)C(N)=O)CC[C@@H]1C(=O)N(C)Cc1cc(C(F)(F)F)cc(C(F)(F)F)c1 | 0.02 | 30 | – | ED50 (Cavia porcellus [1]): 0.72 mg/kg; inhibition in vivo at 0.1 mg/kg (Cavia porcellus [2]): 88.8%; ED50 (Cavia porcellus [3]): 0.14 mg/kg |
| Cc1cc(F)ccc1[C@@H]1CN(C(=O)C(N)=O)CC[C@H]1C(=O)N(C)Cc1cc(C(F)(F)F)cc(C(F)(F)F)c1 | > 100 | – | – | – |
| Cc1cc(F)ccc1[C@H]1CN(C(=O)C(N)=O)CC[C@@H]1C(=O)N(C)[C@@H](C)c1cc(C(F)(F)F)cc(C(F)(F)F)c1 | – | 2 | – | bioavailability [5]: 29%; MRT [6]: 6.5 h; ED50 (Cavia porcellus [1]): 0.57 mg/kg; MRT [7]: 7.5 h; Stability [8]: 13 µL/min/mg; Stability [9]: 0 µL/min/mg; Stability [10]: 14 µL/min/mg; AUC(0-t) at 24 h [11]: 521 ng·h/mL; inhibition in vivo at 0.1 mg/kg (Cavia porcellus [2]): 78.9%; MRT [12]: 4.5 h; ED50 (Cavia porcellus [3]): 0.1 mg/kg; AUC(0-t) at 24 h [13]: 1040 ng·h/mL; AUC(0-t) at 24 h [14]: 2150 ng·h/mL; Stability [15]: 3 µL/min/mg; Activity [16]: 3%; bioavailability [17]: 38%; AUC(0-t) at 24 h [18]: 1080 ng·h/mL; MRT [19]: 6.4 h; bioavailability [20]: 83%; bioavailability [21]: 40% |
| Cc1cc(F)ccc1[C@H]1CN(C(=O)C(N)=O)CC[C@@H]1C(=O)N(C)[C@H](C)c1cc(C(F)(F)F)cc(C(F)(F)F)c1 | 0.2 | 57 | – | inhibition in vivo at 0.1 mg/kg (Cavia porcellus [2]): 43.1% |
| CN(Cc1cc(C(F)(F)F)cc(C(F)(F)F)c1)C(=O)[C@@H]1CCNC[C@H]1c1ccccc1 (racemic) | 2.6 | – | – | – |
| CC(=O)N1CC[C@@H](C(=O)N(C)Cc2cc(C(F)(F)F)cc(C(F)(F)F)c2)[C@H](c2ccccc2)C1 (racemic) | 2.6 | – | – | – |
| CC(=O)N1CC[C@H](C(=O)N(C)Cc2cc(C(F)(F)F)cc(C(F)(F)F)c2)[C@H](c2ccccc2)C1 (racemic) | 3.2 | – | – | – |
| CC(=O)NCC(=O)N1CC[C@@H](C(=O)N(C)Cc2cc(C(F)(F)F)cc(C(F)(F)F)c2)[C@H](c2ccccc2)C1 (racemic) | 12 | – | – | – |
| CC(=O)N1CCC(C(=O)N2CC[C@@H](C(=O)N(C)Cc3cc(C(F)(F)F)cc(C(F)(F)F)c3)[C@H](c3ccccc3)C2)CC1 (racemic) | – | – | 72.1 | – |
| CC(=O)N1CCC(C(=O)N2CC[C@@H](C(=O)NCc3cc(C(F)(F)F)cc(C(F)(F)F)c3)[C@H](c3ccccc3)C2)CC1 (racemic) | 2.7 | – | – | – |
| CC(=O)N1CCC(C(=O)N2CC[C@H](C(=O)N(C)Cc3cc(C(F)(F)F)cc(C(F)(F)F)c3)[C@@H](c3ccc(C)cc3)C2)CC1 (racemic) | 0.18 | – | – | – |
| CC(=O)N1CCC(C(=O)N2CC[C@H](C(=O)N(C)Cc3cc(C(F)(F)F)cc(C(F)(F)F)c3)[C@@H](c3cccc(C)c3)C2)CC1 (racemic) | 0.14 | – | – | – |
| CC(=O)N1CCC(C(=O)N2CC[C@H](C(=O)N(C)Cc3cc(C(F)(F)F)cc(C(F)(F)F)c3)[C@@H](c3ccccc3C)C2)CC1 (racemic) | 0.032 | – | 60.1 | – |
| CCc1ccccc1[C@H]1CN(C(=O)C2CCN(C(C)=O)CC2)CC[C@@H]1C(=O)N(C)Cc1cc(C(F)(F)F)cc(C(F)(F)F)c1 (racemic) | 0.064 | – | – | – |
| CC(=O)N1CCC(C(=O)N2CC[C@H](C(=O)N(C)Cc3cc(C(F)(F)F)cc(C(F)(F)F)c3)[C@@H](c3ccccc3C(C)C)C2)CC1 (racemic) | 0.21 | – | – | – |
| CC(=O)N1CCC(C(=O)N2CC[C@H](C(=O)N(C)Cc3cc(C(F)(F)F)cc(C(F)(F)F)c3)[C@@H](c3ccc(F)cc3)C2)CC1 (racemic) | 0.052 | – | 41.4 | – |
| CC(=O)N1CCC(C(=O)N2CC[C@H](C(=O)N(C)Cc3cc(C(F)(F)F)cc(C(F)(F)F)c3)[C@@H](c3ccc(F)cc3C)C2)CC1 (racemic) | 0.047 | 111 | 105 | Activity [16]: 2% |
| CC(=O)NCC(=O)N1CC[C@H](C(=O)N(C)Cc2cc(C(F)(F)F)cc(C(F)(F)F)c2)[C@@H](c2ccc(F)cc2C)C1 (racemic) | 0.043 | 59 | 48.9 | – |
| CNC(=O)N1CC[C@H](C(=O)N(C)Cc2cc(C(F)(F)F)cc(C(F)(F)F)c2)[C@@H](c2ccc(F)cc2C)C1 (racemic) | 0.048 | 199 | 80 | – |
| Cc1cc(F)ccc1[C@H]1CN(C(N)=O)CC[C@@H]1C(=O)N(C)Cc1cc(C(F)(F)F)cc(C(F)(F)F)c1 (racemic) | 0.035 | 112 | 80.3 | – |
| CONC(=O)N1CC[C@H](C(=O)N(C)Cc2cc(C(F)(F)F)cc(C(F)(F)F)c2)[C@@H](c2ccc(F)cc2C)C1 (racemic) | 0.073 | – | – | inhibition in vivo at 0.1 mg/kg (Cavia porcellus [2]): -23.9% |
| CNC(=O)C(=O)N1CC[C@H](C(=O)N(C)Cc2cc(C(F)(F)F)cc(C(F)(F)F)c2)[C@@H](c2ccc(F)cc2C)C1 (racemic) | 0.11 | 115 | 51.5 | – |
| Cc1cc(F)ccc1[C@H]1CN(C(=O)C(N)=O)CC[C@@H]1C(=O)N(C)Cc1cc(C(F)(F)F)cc(C(F)(F)F)c1 (racemic) | 0.052 | – | 86.7 | Stability (Liver microsomes): 40 µL/min/mg |
| Cc1cc(F)ccc1[C@H]1CN(C(=O)C(=O)NO)CC[C@@H]1C(=O)N(C)Cc1cc(C(F)(F)F)cc(C(F)(F)F)c1 (racemic) | 0.046 | 2 | – | inhibition in vivo at 0.1 mg/kg (Cavia porcellus [2]): -15.5% |
| CN(Cc1cc(C(F)(F)F)cc(C(F)(F)F)c1)C(=O)[C@H]1CCNC[C@H]1c1ccccc1 (relative stereo) | 5.6 | – | – | – |
